B1: NELF-E aptamer (parent)
chain: CCCAACGACUGCCGAGCGAGAUUACGCUUGAGCGCCCCACUGAGGAUGCCCACGGGCGAUUGGGGCACGG

This series covers variants of B1. The experiment in a line: HiTS-RAP. Particulars: with NELF-E (Drosophila). In a few lines:
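Aptamer DNA templates bearing a T7 promoter and a ter site were sequenced on an Illumina GAIIx flowcell. T7 RNA polymerase then transcribed them in situ, and GST-Tus halted transcription over 30 minutes at 37°C. After a 30-minute room-temperature equilibration with NELF-E-mOrange at 0.064 to 1000 nM in HEPES binding buffer, clusters were imaged, using only the first binding curve. Intensities normalised to sequencing intensity were averaged per sequence and fitted with weighted Hill fits to give Kd, retaining only fits whose variance stayed under 1,000,000.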
What is called Kd is the equilibrium constant for the complex coming apart. Turning to CCCAACGACUGCCGAGCGAGAUUACGCUUGAGCGCCUCACGGAGGAUGCCCACGGGCGAUUGGGGCACGG [C37U U41G], the Kd was 16.1 nM.
To CCCAACGACUGCCGAGCGAGAUUACGCUUGAGCCCCCCACUGAGGAUGCCCACGGGCGAUUGGGGCACGG [G34C] belongs 9.79 nM.
Turning to CCCAACGACUGCCGAGCGAGAUUACGCUUGAGCUCCCCACUGAGGAUGCCCACGGGCGAUUGGGGCACGG [G34U], the dissociation constant Kd was 5.56 nM.
To CCCAACGACUGCCGAGCGAGAUUACGCUUGAGCACCCCACUGAGGAUGCCCACGGGCGAUUGGGGCACGG [G34A] belongs 6.53 nM; to CCCAACGACUGCCGAGCGAGAUUACGCUUGAGUGCCCCUCUGAGGAUGCCCACGGGCGAUUGGGGCACGG [C33U A39U], 26.9 nM.
In the case of CCCAACGACUGCCGAGCGAGAUUACGCUUGAGGUCCCCACUGAGGAUGCCCACGGGCGAUUGGGGCACGG [C33G G34U] it was 5.51 nM.
To CCCAACGACUGCCGAGCGAGAUUACGCUUGAGGGCCCCACGGAGGAUGCCCACGGGCGAUUGGGGCACGG [C33G U41G] belongs 7.38 nM; to CCCAACGACUGCCGAGCGAGAUUACGCUUGAGCACCCCACUGAGGAUGCCCUCGGGCGAUUGGGGCACGG [G34A A52U], 20.7 nM.
On to CCCAACGACUGCCGAGCGAGAUUACGCUUGAGCGGCCCACUGAGGAUGCCCACGGGCGAUUGGGGCACGG [C35G], for which the equilibrium dissociation constant (Kd) is 6.51 nM.
Take CCCAACGACUGCCGAGCGAGAUUACGCUUGAGCGUCCCACUGAGGAUGCCCACGGGCGAUUGGGGCACGG [C35U]: the equilibrium dissociation constant (Kd) amounted to 13 nM.
To CCCAACGACUGCCGAGCGAGAUUACGCUUGAGCGACCCACUGAGGAUGCCCACGGGCGAUUGGGGCACGG [C35A] belongs 6.56 nM.
In the case of CCCAACGACUGCCGAGCGAGAUUACGCUUGAGCCGCCCACUGAGGAUGCCCACGGGCGAUUGGGGCACGG [G34C C35G] it was 3.76 nM.
In the case of CCCAACGACUGCCGAGCGAGAUUACGCUUGAGCGCCCCCCUGAGGAUGCCCACGGGCGAUUGGGGCACGG [A39C] it was 20.5 nM; in that of CCCAACGACUGCCGAGCGAGAUUACGCUUGAGCGCCCCGCUGAGGAUGCCCACGGGCGAUUGGGGCACGG [A39G], 8.97 nM; in that of CCCAACGACUGCCGAGCGAGAUUACGCUUGAGGGCCCCACUGAGGAUGCCCACGGGCGAUUGGGGCACGG [C33G], 5.4 nM.
On to CCCAACGACUGCCGAGCGAGAUUACGCUUGAGAGCCCCACUGAGGAUGCCCACGGGCGAUUGGGGCACGG [C33A], for which the equilibrium dissociation constant (Kd) is 4.67 nM.
For the variant CCCAACGACUGCCGAGCGAGAUUACGCUUGAGUGCCCCACUGAGGAUGCCCACGGGCGAUUGGGGCACGG [C33U], the Kd amounted to 4.92 nM.
To CCCAACGACUGCCGAGCGAGAUUACGCUUGAGUGCCCCACUGAGGAUGCCCACAGGCGAUUGGGGCACGG [C33U G54A] belongs 6.14 nM.
CCCAACGACUGCCGAGCGAGAUUACGCUUGAGCGCCCUACGGAGGAUGCCCACGGGCGAUUGGGGCACGG [C38U U41G]: the Kd came out at 7.77 nM.
To CCCAACGACUGCCGAGCGAGAUUACGCUUGAGCACCCCACUGAGGAUGCCCACGGGCGAUUGGGGCUCGG [G34A A67U] belongs 16.8 nM.
To CCCAACGACUGCCGAGCGAGAUUACGCUUGAGCGCACCACUGAGGAUGCCCACGGGCGAUUGGAGCACGG [C36A G64A] belongs 14.3 nM; to CCCAACGACUGCCGAGCGAGAUUACGCUUGAGCGCCCUGCUGAGGAUGCCCACGGGCGAUUGGGGCACGG [C38U A39G], 6.36 nM; to CCCAACGACUGCCGAGCGAGAUUACGCUUGAGCGCCGCACUGAGGAUGCCCACGGGCGAUUGGGGCACGG [C37G], 5.85 nM.
To CCCAACGACUGCCGAGCGAGAUUACGCUUGAGCGCCUCACUGAGGAUGCCCACGGGCGAUUGGGGCACGG [C37U] belongs 11.1 nM; to CCCAACGACUGCCGAGCGAGAUUACGCUUGAGCGCCACACUGAGGAUGCCCACGGGCGAUUGGGGCACGG [C37A], 13.7 nM.
Turning to CCCAACGACUGCCGAGCGAGAUUACGCUUGAGCACCCCACGGAGGAUGCCCACGGGCGAUUGGGGCACGG [G34A U41G], the Kd turned out to be 7.5 nM.
In the case of CCCAACGACUGCCGAGCGAGAUUACGCUUGAGCGCACCACUGAGGAUGCCCACGGGCGAUUGGGGCACGG [C36A] it was 8.24 nM; in that of CCCAACGACUGCCGAGCGAGAUUACGCUUGAGCGCUCCACUGAGGAUGCCCACGGGCGAUUGGGGCACGG [C36U], 6.29 nM; in that of CCCAACGACUGCCGAGCGAGAUUACGCUUGAGCGCGCCACUGAGGAUGCCCACGGGCGAUUGGGGCACGG [C36G], 6 nM.
Turning to CCCAACGACUGCCGAGCGAGAUUACGCUUGAACGCCCCACUGAGGAUGCCCACGGGCGAUUGGGGCACGG [G32A], the Kd came out at 4.35 nM.
As for CCCAACGACUGCCGAGCGAGAUUACGCUUGACCGCCCCACUGAGGAUGCCCACGGGCGAUUGGGGCACGG [G32C], the Kd was 4.57 nM.
In the case of CCCAACGACUGCCGAGCGAGAUUACGCUUGAUCGCCCCACUGAGGAUGCCCACGGGCGAUUGGGGCACGG [G32U] it was 5.38 nM; in that of CCCAACGACUGCCGAGCGAGAUUACGCUUGAGCUGCCCACUGAGGAUGCCCACGGGCGAUUGGGGCACGG [G34U C35G], 4.52 nM.
Regarding CCCAACGACUGCCGAGCGAGAUUACGCUUGAACGCCCCACGGAGGAUGCCCACGGGCGAUUGGGGCACGG [G32A U41G], the Kd came to 5.08 nM.
In the case of CCCAACGACUGCCGAGCGAGAUUACGCUUGAGCGCCACACGGAGGAUGCCCACGGGCGAUUGGGGCACGG [C37A U41G], the Kd was determined as 15.9 nM.
With CCCAACGACUGCCGAGCGAGAUUACGCUUGAGCGCCCCGCUGAGGAUGCCCACGGGUGAUUGGGGCACGG [A39G C57U], the Kd stood at 9.77 nM.
On to CCCAACGACUGCCGAGCGAGAUUACGCUUGAGCGCCCGACUGAGGAUGCCCACGGGCGAUUGGGGCACGG [C38G], for which the dissociation constant Kd is 5.24 nM.
In the case of CCCAACGACUGCCGAGCGAGAUUACGCUUGAGCGCCCAACUGAGGAUGCCCACGGGCGAUUGGGGCACGG [C38A] it was 31.4 nM.
As for CCCAACGACUGCCGAGCGAGAUUACGCUUGAGCGCCCUACUGAGGAUGCCCACGGGCGAUUGGGGCACGG [C38U], the Kd was determined as 7.54 nM.

The record behind these values is the RNAGym collection of RNA variant scans (doi:10.1038/nmeth.2970).
